{"source": "PubChem BioAssay AID2805", "about": "(Sanford-Burnham Center for Chemical Genomics, 2010)", "note": "The whole screen tested about 330,000 compounds, of which about 780 (0.24%) were called active. The full list was thinned out, with actives kept by preference. Values without a mark were called inactive.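 How the source made its calls: active means activation factor of at least 2 at 20 µM; inactive means the rest.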", "data": [{"system": "intestinal alkaline phosphatase [Mus musculus]", "test": "mouse intestinal phosphatase enzyme activation – biochemical, luminescence, uHTS, primary screen (AID 2805)", "conditions": "muIAP, CDP-Star luminescence, 30 min, at 10 µM, hits give high values", "how_it_was_run": "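also added = chemiluminescent substrate CDP-Star | test system = mouse IAP enzyme | signal = chemiluminescence readout | compound = DMSO-dissolved test compounds | incubation = 30 min at room temperature | benchmarks = DMSO wells, no-enzyme wells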", "values": [{"smiles": "Cc1cc(C)cc(NC(=S)NC2CC3CCCC(C2)N3Cc2cccs2)c1", "note": "(stereo not given)", "activation factor": "5.54 (active)"}, {"smiles": "C=CCn1c(O)c(/C=N/N2CCOCC2)c(=O)[nH]c1=S", "activation factor": 1.03}, {"smiles": "O=C1NC(=O)C(C/C=C/c2ccccc2)C(=O)N1", "activation factor": 0.991}, {"smiles": "N#CC1=C(N)Oc2c(c(=O)oc3ccccc23)C1c1ccccc1OC(=O)c1cccs1", "note": "(stereo not given)", "activation factor": 0.989}, {"smiles": "O=C1C2(Cl)C3(Cl)C4(Cl)C(Cl)(Cl)C5(Cl)C3(Cl)C1(Cl)C5(Cl)C24Cl", "note": "(stereo not given)", "activation factor": "0.917 [1 = vehicle-only enzyme signal, 0 = enzyme-free wells]"}]}]}
